Active and inactive are the calls of the source. No cut-off for these calls is given here.
Key:
HeLa [1] = experiment: Inhibition of lysosome fusion with autophagosome in human HeLa cells harboring GFP-LC3 assessed as increase in GFP-LC3-2 clustering at 2 uM after 4 hrs; format: functional, cell-based
In short: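 HeLa cells stably expressing GFP-LC3 were treated with compound for 4 h, then imaged. Total GFP clusters per cell were counted. Eight-well replicates, about 500 cells/well, mean ± SD, three independent experiments.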

HeLa [2] = experiment: Induction of lysosomotropism in human HeLa cells infected with Ebolavirus assessed as clustering of late endosomes/lysosomes in cytoplasm at 2 uM for 1 hr by Lysosensor DND189 staining based assay; format: functional, cell-based
In short: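 HeLa cells treated 1 h (2 μM; bafilomycin A1 0.01 μM as control), then LysoSensor DND 189 for 10 min. Washed and imaged live at 443/505 nm (dye) and 405/450 nm (compound). Fluorescence intensity/area quantified. Mean ± SD of 8 wells, about 3000 cells each, three independent experiments.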

[3] = Toxicity in 6 hrs post fertilized zebrafish embryo assessed as teratogenic effect by measuring effect on blood circulation up to 50 uM up to 120 hrs post fertilization by inverted microscopic method; parameters: species or system Danio rerio; conditions: in vivo
Ebolavirus [4] = experiment: Antiviral activity against Ebolavirus H. sapiens-wt/1995/Kikwit-9510621 infected in human HeLa cells assessed as inhibition of viral infection at 2 uM treated for 2 hrs after viral infection and measured after 24 hrs by EboV GP immunostaining based high content imaging analysis; format: functional, organism-based
Albumin = Albumin (Homo sapiens, UniProt P02768); experiment: Binding affinity to human serum albumin at compound to protein molar ratio of 1:20 after 10 mins by fluorescence spectral analysis; format: ADME; conditions: isolated protein
Albumin, sequence (P02768 whole entry): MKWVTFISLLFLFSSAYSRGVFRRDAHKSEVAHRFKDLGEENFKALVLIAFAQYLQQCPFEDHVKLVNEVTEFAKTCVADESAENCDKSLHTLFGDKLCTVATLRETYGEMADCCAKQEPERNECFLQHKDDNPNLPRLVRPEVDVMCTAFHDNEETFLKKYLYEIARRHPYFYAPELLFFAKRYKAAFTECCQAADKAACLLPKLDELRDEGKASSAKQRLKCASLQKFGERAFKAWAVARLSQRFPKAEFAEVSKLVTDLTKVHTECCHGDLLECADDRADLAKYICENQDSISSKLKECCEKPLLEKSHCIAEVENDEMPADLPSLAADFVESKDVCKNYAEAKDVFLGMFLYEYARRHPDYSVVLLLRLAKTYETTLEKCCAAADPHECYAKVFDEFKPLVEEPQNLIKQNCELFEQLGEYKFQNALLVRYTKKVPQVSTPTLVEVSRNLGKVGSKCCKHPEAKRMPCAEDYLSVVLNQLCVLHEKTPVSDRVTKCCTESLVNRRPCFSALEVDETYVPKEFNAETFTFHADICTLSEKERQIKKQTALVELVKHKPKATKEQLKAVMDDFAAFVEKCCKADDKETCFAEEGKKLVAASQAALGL
In short: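 Protein fluorescence spectra recorded while compound was added in increasing amounts. Stern-Volmer binding constant (KSV) derived from the fluorescence change.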

[5] = Toxicity in 6 hrs post fertilized zebrafish embryo assessed as lethal effect on heart beat up to 50 uM up to 120 hrs post fertilization by inverted microscopic method; format: tissue-based, Danio rerio; conditions: in vivo
HeLa [6] = experiment: Induction of lysosomotropism in human HeLa cells infected with Ebolavirus assessed as increase in red fluorescence at 2 uM for 2 hrs by acridine orange staining based assay; format: functional, cell-based
In short: (§1)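 HeLa cells were pretreated with compound for 2 h, then given acridine orange for 30 min and washed. Red AO fluorescence in acidic compartments was imaged, and total intensity and average area were scored by high-content imaging. Eight wells per point, about 3000 cells/well, mean ± SD, representative of three independent experiments.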

Ebolavirus [7] = experiment: Antiviral activity against Ebolavirus H. sapiens-wt/1995/Kikwit-9510621 infected in HFF assessed as inhibition of viral infection pretreated for 2 hrs followed by viral infection and measured after 48 hrs by EboV GP immunostaining based high content imaging analysis; format: functional, organism-based; conditions: Orthoebolavirus
[8] = Selectivity index, ratio of toxic concentration for hepatotoxicity in transgenic l-fabp:EGFP zebrafish embryo to EC50 for Ebolavirus H. sapiens-wt/1995/Kikwit-9510621; format: toxicity; conditions: read-out: Selectivity Index
[9] = Toxicity in 6 hrs post fertilized zebrafish embryo assessed as teratogenic effect by measuring effect on heart beat frequency up to 50 uM up to 120 hrs post fertilization by inverted microscopic method; parameters: species or system Danio rerio; conditions: in vivo
[10] = Toxicity in 6 hrs post fertilized zebrafish embryo assessed as tail detachment up to 50 uM up to 120 hrs post fertilization by inverted microscopic method; parameters: species or system Danio rerio; conditions: in vivo
[11] = Selectivity index, ratio of CC50 for HFF to EC50 for Ebolavirus H. sapiens-wt/1995/Kikwit-9510621 infected in human HeLa cells; format: toxicity, cell-based; conditions: read-out: Ratio CC50/EC50
HeLa [12] = experiment: Induction of lysosomotropism in human HeLa cells infected with Ebolavirus assessed as expansion of acid compartments at 2 uM for 2 hrs by acridine orange staining based assay; format: functional, cell-based; in short: as §1
[13] = Toxicity in 6 hrs post fertilized zebrafish embryo assessed as teratogenic effect by measuring liver morphology and color up to 50 uM up to 120 hrs post fertilization by inverted microscopic method; format: tissue-based, Danio rerio; conditions: in vivo
[14] = Selectivity index, ratio of CC50 for human HeLa cells to EC50 for Ebolavirus H. sapiens-wt/1995/Kikwit-9510621 infected in human HeLa cells; format: toxicity, cell-based; conditions: read-out: Ratio CC50/EC50
HeLa [15] = experiment: Induction of lysosomotropism in human HeLa cells infected with Ebolavirus assessed as dense clustering in perinuclear region at 2 uM for 2 hrs by acridine orange staining based assay; format: functional, cell-based
In short: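 HeLa cells pretreated 2 h, then acridine orange for 30 min, washed and imaged. Total intensity and average area of acridine orange fluorescence quantified by high-content imaging. Mean ± SD of 8 wells, about 3000 cells each, three independent experiments.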

HeLa [16] = experiment: Cytotoxicity against human HeLa cells at 50 uM after 2 hrs; format: cell-based
[17] = Toxicity in 6 hrs post fertilized zebrafish embryo assessed as teratogenic effect by measuring pericardial edema up to 50 uM up to 120 hrs post fertilization by inverted microscopic method; parameters: species or system Danio rerio; conditions: in vivo
[18] = Toxicity in 6 hrs post fertilized zebrafish embryo assessed as teratogenic effect by measuring malformation of head up to 50 uM up to 120 hrs post fertilization by inverted microscopic method; format: tissue-based, Danio rerio; conditions: in vivo
[19] = Cytotoxicity against HFF after 2 hrs by high content imaging analysis; format: cell-based; conditions: human, HFF cells
[20] = molecular target: Procathepsin L (Homo sapiens) (UniProt P07711); experiment: Inhibition of cathepsin L activity in human HeLa cells at 2 uM after 6 hrs by HCA; format: cell-based
Procathepsin L (Homo sapiens), sequence (P07711 114-333 limits assumed): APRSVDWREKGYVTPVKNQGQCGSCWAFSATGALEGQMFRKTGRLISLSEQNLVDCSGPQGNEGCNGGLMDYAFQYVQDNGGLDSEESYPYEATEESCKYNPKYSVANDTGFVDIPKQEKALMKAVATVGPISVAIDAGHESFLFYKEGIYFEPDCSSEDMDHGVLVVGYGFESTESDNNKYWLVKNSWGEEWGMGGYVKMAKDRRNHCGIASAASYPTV

Ebolavirus [21] = experiment: Antiviral activity against Ebolavirus H. sapiens-wt/1995/Kikwit-9510621 infected in human HeLa cells assessed as inhibition of viral infection pretreated for 2 hrs followed by viral infection and measured after 48 hrs by EboV GP immunostaining based high content imaging analysis; format: functional, organism-based; conditions: Orthoebolavirus, H. sapiens-wt/1995/Kikwit-9510621, HeLa; for EC50: read-out: EC50
[22] = Toxicity in 6 hrs post fertilized zebrafish embryo assessed as teratogenic effect by measuring malformation of tail up to 50 uM up to 120 hrs post fertilization by inverted microscopic method; format: tissue-based, Danio rerio; conditions: in vivo
[23] = Toxicity in 6 hrs post fertilized zebrafish embryo assessed as teratogenic effect by measuring scoliosis up to 50 uM up to 120 hrs post fertilization by inverted microscopic method; parameters: species or system Danio rerio; conditions: in vivo
HeLa [24] = experiment: Induction of lysosomotropism in human HeLa cells infected with Ebolavirus assessed as increase in fluorescence intensity of acid compartments at 2 uM for 1 hr by Lysosensor DND189 staining based assay; format: functional, cell-based
In short: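 HeLa cells were pretreated 1 h with compound (Bafilomycin A1 at 0.01 μM as acidification control), then stained with LysoSensor DND 189 for 10 min and washed. Live imaging at Ex/Em 443/505 nm. Fluorescence intensity per area was quantified by image analysis. Eight wells per point, about 3000 cells/well, mean ± SD, three independent experiments.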

[25] = molecular target: Cathepsin B (Homo sapiens) (UniProt P07858); experiment: Inhibition of cathepsin B activity in human HeLa cells at 2 uM after 12 hrs by magic red substrate based fluorescence assay; format: cell-based
In short: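 HeLa cells were exposed to compound for 12 h, then given the Magic Red cathepsin B peptide reporter, washed, and imaged at Ex/Em 590/630. Total intensity and average area of red fluorescence were scored by high-content analysis. Eight wells per point, about 3000 cells/well, mean ± SD, three independent experiments.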

| SMILES | inhibition (HeLa [1]) | Activity (HeLa [2]) | Activity [3] | Activity (Ebolavirus [4]) | KSV (Albumin) | Activity [5] | Activity (HeLa [6]) | EC50 (Ebolavirus [7]) [nM] | EC90 (Ebolavirus [7]) [nM] | selectivity ratio [8] | Activity [9] | Activity [10] | selectivity ratio [11] | Activity (HeLa [12]) | Activity [13] | selectivity ratio [14] | Activity (HeLa [15]) | Activity (HeLa [16]) | Activity [17] | Activity [18] | further results |
| --- | --- | --- | --- | --- | --- | --- | --- | --- | --- | --- | --- | --- | --- | --- | --- | --- | --- | --- | --- | --- | --- |
| Cl.Cl.Cl.Cl.c1cc(NCCN2CCOCC2)c2ccc3c(ccc4c(NCCN5CCOCC5)ccnc43)c2n1 | Active | Active | Non-Toxic | inactive | 1.13 ×10⁵ /M | Non-Toxic | inactive | 550 | 1360 | 103 | Non-Toxic | Non-Toxic | > 36.5 | Active | Non-Toxic | > 28.5 | Active | Toxic | Non-Toxic | Non-Toxic | CC50 at 2 h [19]: > 20000 nM; inhibition [20]: Active; EC90 (Ebolavirus [21]): < 5000 nM; EC50 (Ebolavirus [21]): 700 nM; Activity [22]: Non-Toxic; Activity [23]: Non-Toxic; Activity (HeLa [24]): Active; inhibition [25]: Active |
| Cl.Cl.Cl.Cl.c1cc(NCCCCN2CCOCC2)c2ccc3c(ccc4c(NCCN5CCOCC5)ccnc43)c2n1 | Active | Active | Non-Toxic | inactive | 8.85 ×10⁴ /M | Non-Toxic | inactive | 210 | 780 | 73 | Non-Toxic | Non-Toxic | 11.2 | Active | Non-Toxic | 30 | Active | Toxic | Non-Toxic | Non-Toxic | CC50 at 2 h [19]: 2400 nM; inhibition [20]: Active; EC90 (Ebolavirus [21]): 850 nM; EC50 (Ebolavirus [21]): 260 nM; Activity [22]: Non-Toxic; Activity [23]: Non-Toxic; Activity (HeLa [24]): Active; inhibition [25]: Active |
